We go through 8 compounds from ChEMBL document CHEMBL1212730, “Augmented photoswitching modulates immune signaling” (Nat Chem Biol, 2009).

In assay [1] the target is T1, Peptidyl-prolyl cis-trans isomerase A (Homo sapiens, UniProt P62937). To be noted: Blood, Lysate, 50 to 200 nM.
Target sequence in this assay (P62937 whole entry, looked up): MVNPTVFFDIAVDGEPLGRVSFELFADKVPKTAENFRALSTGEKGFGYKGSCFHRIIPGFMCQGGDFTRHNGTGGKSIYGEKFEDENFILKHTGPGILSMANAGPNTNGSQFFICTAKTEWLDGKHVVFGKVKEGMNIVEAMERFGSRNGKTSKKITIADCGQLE
Assay [2] concerns the target T1, Peptidyl-prolyl cis-trans isomerase A. To be noted: Blood, 50 to 200 nM.
Target sequence in this assay (P62937 whole entry, looked up): as above
The target is the same in assay [3]. To be noted: Blood, 50 to 200 nM. The source holds these as a separate data set.
Target sequence in this assay (P62937 whole entry, looked up): as above
The target is the same in assay [4]. To be noted: 10 uM.
Target sequence in this assay (P62937 whole entry, looked up): as above
The target is the same in assay [5]. Kind of assay: Binding affinity to cyclophilin 18 assessed as reduction in [33P]phosphatase activity of calcineurin by protease coupled assay. A digest of the protocol:
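Calcineurin phosphatase activity measured at 30 °C with 33P-labeled phosphocasein. CaN was 3.5 nM, with Cyp18 at the desired concentrations and 10 µM compound, either irradiated at 740 nm for 45 min or non-irradiated, with or without streptavidin. The inhibitor concentration refers to the Cyp18–compound complex. Data are means ± s.d.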
Target sequence in this assay (P62937 whole entry): as the sequence (P62937 whole entry, looked up) above

The target is the same in assay [6]. Kind of assay: Binding affinity to cyclophilin 18 assessed as reduction in calcineurin activity by protease coupled assay. In a few lines:
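Cyp18 PPIase activity measured by a chymotrypsin-coupled protease assay with Suc-Ala-Phe-Pro-Phe-NH-Np as substrate at 7 °C. Cyp18 was 2.5 nM. Compound was tested non-irradiated, irradiated at 740 nm for 45 min, or irradiated and then kept dark overnight, with DMSO as control. Data are means ± s.d.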
Target sequence in this assay (P62937 whole entry): as the sequence (P62937 whole entry, looked up) above

Assay [7] addresses T2, Protein phosphatase 3 catalytic subunit alpha (Homo sapiens, UniProt Q08209). Kind of assay: Inhibition of calcineurin-mediated NFAT activation in human Jurkat cells by luciferase reporter gene assay. It counts as cell-based. In a few lines: (§1)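 Cells were pretreated with non-irradiated compound, then either kept dark or irradiated at 740 nm for 1 h before PMA/ionomycin stimulation. Luciferase was read in lysed cells. Data are means ± s.d.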
(In general: A reporter such as luciferase makes a cellular process visible.)

For assay [8], the target named is T2, Protein phosphatase 3 catalytic subunit alpha. Kind of assay: Inhibition of calcineurin-mediated NFAT activation in human Jurkat cells measured after 45 min of irradiation with 740 nm light by luciferase reporter gene assay. It counts as cell-based.
The target in assay [9] is T1, Peptidyl-prolyl cis-trans isomerase A. Kind of assay: Inhibition of PPIase activity of cyclophilin 18 by protease coupled assay.
Target sequence in this assay (P62937 whole entry): as the sequence (P62937 whole entry, looked up) above
Assay [10] shares this target. The settings on record: 200 nM.
Target sequence in this assay (P62937 whole entry, looked up): as above
The test system of assay [11] is PBMC. Kind of assay: Immunosuppressive activity in streptavidin-stimulated human PBMC assessed as decrease in PMA/ionomycin-induced IL-2 production measured at 4 hrs interval by flow cytometry. It counts as functional, cell-based.
The subject of assay [12] is PBMC. Kind of assay: Immunosuppressive activity in streptavidin-stimulated human PBMC assessed as decrease in PMA/ionomycin-induced IL-2 production measured at 4 hrs interval post irradiation of 45 mins with 740 nm light by flow cytometry. It counts as functional, cell-based. For orientation: In flow cytometry, cells or beads pass a laser one at a time.
Assay [13] concerns the target T2, Protein phosphatase 3 catalytic subunit alpha. Kind of assay: Inhibition of calcineurin-mediated streptavidin-coupled NFAT activation in human Jurkat cells measured after 45 min of irradiation with 740 nm light by luciferase reporter gene assay. It counts as cell-based.
In assay [14] the test system is PBMC. Kind of assay: Immunosuppressive activity in human PBMC assessed as decrease in PMA/ionomycin-induced IL-2 production measured at 4 hrs interval by flow cytometry. It counts as functional, cell-based.
For assay [15], the system named is PBMC. Kind of assay: Immunosuppressive activity in human PBMC assessed as decrease in PMA/ionomycin-induced IL-2 production measured at 4 hrs interval post irradiation of 45 mins with 740 nm light by flow cytometry. It counts as functional, cell-based.
Assay [16] deals with T2, Protein phosphatase 3 catalytic subunit alpha. Kind of assay: Inhibition of calcineurin-mediated streptavidin-coupled NFAT activation in human Jurkat cells by luciferase reporter gene assay. It counts as cell-based. A digest of the protocol: as §1
The target in assay [17] is T1, Peptidyl-prolyl cis-trans isomerase A. Kind of assay: Binding affinity to cyclophilin 18 by protease coupled assay.
Target sequence in this assay (P62937 whole entry): as the sequence (P62937 whole entry, looked up) above
Assay [18] shares this target. Kind of assay: Binding affinity to streptavidin-coupled biotin-labeled cyclophilin 18 assessed as reduction in [33P] phosphatase activity of calcineurin by protease coupled assay.
Target sequence in this assay (P62937 whole entry): as the sequence (P62937 whole entry, looked up) above

Structures are written as SMILES. Calls of active or inactive are those of the source. No cut-off for these calls is given here.

For `C/C=C/C[C@@H](C)[C@@H](O)[C@H]1C(=O)N[C@@H](CC)C(=O)N(C)CC(=O)N(C)[C@@H](CC(C)C)C(=O)N[C@@H](C(C)C)C(=O)N(C)[C@@H](CC(C)C)C(=O)N[C@@H](C)C(=O)N[C@H](COCC(=O)Nc2ccc(/N=N/c3ccc(NC(=O)CCCC[C@@H]4SC[C@@H]5NC(=O)N[C@@H]54)cc3)cc2)C(=O)N(C)[C@@H](CC(C)C)C(=O)N(C)[C@@H](CC(C)C)C(=O)N(C)[C@@H](C(C)C)C(=O)N1C`, the inhibition entry in assay [1], in assay [2] and in [3] was “Active” each time. In addition, the inhibition (commonly the relative decrease from the control value, in per cent) in [4] was 30%.

Consider `C/C=C/C[C@@H](C)[C@@H](O)[C@H]1C(=O)N[C@@H](CC)C(=O)N(C)CC(=O)N(C)[C@@H](CC(C)C)C(=O)N[C@@H](C(C)C)C(=O)N(C)[C@@H](CC(C)C)C(=O)N[C@@H](C)C(=O)N[C@H](COCC(=O)Nc2ccc(/N=N\c3ccc(NC(=O)CCCC[C@@H]4SC[C@@H]5NC(=O)N[C@@H]54)cc3)cc2)C(=O)N(C)[C@@H](CC(C)C)C(=O)N(C)[C@@H](CC(C)C)C(=O)N(C)[C@@H](C(C)C)C(=O)N1C`, for which the inhibition entry in assay [2] and in assay [3] was “Active” throughout. For the same compound, in assay [5], the concentration for half-maximal inhibition (IC50) (in general, the point on the concentration scale where inhibition reaches its midpoint) turned out to be 950 nM.

As for `C/C=C/C[C@@H](C)[C@@H](O)[C@H]1C(=O)N[C@@H](CC)C(=O)N(C)CC(=O)N(C)[C@@H](CC(C)C)C(=O)N[C@@H](C(C)C)C(=O)N(C)[C@@H](CC(C)C)C(=O)N[C@@H](C)C(=O)N[C@H](COCC(=O)Nc2ccc(/N=N/c3ccc(NC(=O)COC[C@H]4NC(=O)[C@H](C)NC(=O)[C@H](CC(C)C)N(C)C(=O)[C@H](C(C)C)NC(=O)[C@H](CC(C)C)N(C)C(=O)CN(C)C(=O)[C@H](CC)NC(=O)[C@H]([C@H](O)[C@H](C)C/C=C/C)N(C)C(=O)[C@H](C(C)C)N(C)C(=O)[C@H](CC(C)C)N(C)C(=O)[C@H](CC(C)C)N(C)C4=O)cc3)cc2)C(=O)N(C)[C@@H](CC(C)C)C(=O)N(C)[C@@H](CC(C)C)C(=O)N(C)[C@@H](C(C)C)C(=O)N1C`, the IC50 was 487 nM in [6], 358 nM in assay [7], 140 nM in assay [8] and 206 nM in assay [9]. The same compound yielded an inhibition in [4] of 30%.

With `C/C=C/C[C@@H](C)[C@@H](O)[C@H]1C(=O)N[C@@H](CC)C(=O)N(C)CC(=O)N(C)[C@@H](CC(C)C)C(=O)N[C@@H](C(C)C)C(=O)N(C)[C@@H](CC(C)C)C(=O)N[C@@H](C)C(=O)N[C@H](COCC(=O)Nc2ccc(/N=N\c3ccc(NC(=O)COC[C@H]4NC(=O)[C@H](C)NC(=O)[C@H](CC(C)C)N(C)C(=O)[C@H](C(C)C)NC(=O)[C@H](CC(C)C)N(C)C(=O)CN(C)C(=O)[C@H](CC)NC(=O)[C@H]([C@H](O)[C@H](C)C/C=C/C)N(C)C(=O)[C@H](C(C)C)N(C)C(=O)[C@H](CC(C)C)N(C)C(=O)[C@H](CC(C)C)N(C)C4=O)cc3)cc2)C(=O)N(C)[C@@H](CC(C)C)C(=O)N(C)[C@@H](CC(C)C)C(=O)N(C)[C@@H](C(C)C)C(=O)N1C`, the IC50 in [6] was determined as 266 nM; in [9], 30 nM. Further, the inhibition result in assay [10] was “Active”.

For the compound `C/C=C/C[C@@H](C)[C@@H](O)[C@H]1C(=O)N[C@@H](CC)C(=O)N(C)CC(=O)N(C)[C@@H](CC(C)C)C(=O)N[C@@H](C(C)C)C(=O)N(C)[C@@H](CC(C)C)C(=O)N[C@@H](C)C(=O)N[C@H](COCC(=O)Nc2ccc(N=Nc3ccccc3)cc2)C(=O)N(C)[C@@H](CC(C)C)C(=O)N(C)[C@@H](CC(C)C)C(=O)N(C)[C@@H](C(C)C)C(=O)N1C`, the values for the IC50 in [7] and in assay [8] were 75 nM and 49 nM, respectively.

Turning to `C/C=C/C[C@@H](C)[C@@H](O)[C@H]1C(=O)N[C@@H](CC)C(=O)N(C)CC(=O)N(C)[C@@H](CC(C)C)C(=O)N[C@@H](C(C)C)C(=O)N(C)[C@@H](CC(C)C)C(=O)N[C@@H](C)C(=O)N[C@H](COCC(=O)Nc2ccc(N=Nc3ccc(NC(=O)CCCC[C@@H]4SC[C@@H]5NC(=O)N[C@@H]54)cc3)cc2)C(=O)N(C)[C@@H](CC(C)C)C(=O)N(C)[C@@H](CC(C)C)C(=O)N(C)[C@@H](C(C)C)C(=O)N1C`, the result with PBMC [11] was inactive. Further, the outcome with PBMC [12], in the assay with PBMC [14] and in the assay on PBMC [15] was Active. The half-maximal inhibitory concentration (IC50) in assay [13] was determined as 1400 nM; in assay [7] it was 135 nM; in [8] it was 89 nM; in assay [16], 16400 nM.

`C/C=C/C[C@@H](C)[C@@H](O)[C@H]1C(=O)N[C@@H](CC)C(=O)N(C)CC(=O)N(C)[C@@H](CC(C)C)C(=O)N[C@@H](C(C)C)C(=O)N(C)[C@@H](CC(C)C)C(=O)N[C@@H](C)C(=O)N[C@H](COCC(=O)Nc2ccc(/N=N\c3ccccc3)cc2)C(=O)N(C)[C@@H](CC(C)C)C(=O)N(C)[C@@H](CC(C)C)C(=O)N(C)[C@@H](C(C)C)C(=O)N1C`: the values for the IC50 in assay [17] and in [9] were 147 nM and 2.79 nM, respectively.

Consider `C/C=C/C[C@@H](C)[C@@H](O)[C@H]1C(=O)N[C@@H](CC)C(=O)N(C)CC(=O)N(C)[C@@H](CC(C)C)C(=O)N[C@@H](C(C)C)C(=O)N(C)[C@@H](CC(C)C)C(=O)N[C@@H](C)C(=O)N[C@H](COCC(=O)Nc2ccc(/N=N/c3ccccc3)cc2)C(=O)N(C)[C@@H](CC(C)C)C(=O)N(C)[C@@H](CC(C)C)C(=O)N(C)[C@@H](C(C)C)C(=O)N1C`, for which the values for the IC50 in [18] and in assay [9] were 227 nM and 4.75 nM, respectively.
